From publication PMC2943143 (Biochemical pharmacology, 2010)
“And” between values parts separate entries of the source, which are not always exact repeats. Equal entries are not always repeated.

Legend:
[1] = target: HIV-1 reverse transcriptase (Human immunodeficiency virus type 1 group M subtype B, UniProt P04585); test: HIV-1 reverse transcriptase assay; format: biochemical, Human immunodeficiency virus type-1 (HIV-1); conditions: highest tested concentration 1 μM, supplemental Fig. S1B
How it was run: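 Recombinant HIV-1 reverse transcriptase used poly(rA)/oligo(dT)18 (A/T = 2/1) template-primer and dTTP substrate. Enzyme (0.05 unit) was preincubated with test compound in sonicated DMSO at 0 °C for 10 min in Tris-HCl pH 7.5/DTT/glycerol/EDTA buffer. Reaction ran at 37 °C for 60 min. Activity is given as % of control.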

del-2 pol λ (245–575) = del-2 pol λ (245–575) (Homo sapiens, UniProt Q9UGP5); test: Pol assay, del-2 pol λ mutant; format: biochemical
How it was run: (§1)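 Test compound was dissolved in DMSO and sonicated 30 s. It was preincubated with enzyme (0.05 unit final) in 50 mM Tris-HCl pH 7.5, 1 mM DTT, 50% glycerol and 0.1 mM EDTA at 0 °C for 10 min. This was added to each enzyme's standard reaction mix with poly(dA)/oligo(dT)18 (A/T = 2/1) template-primer and dTTP substrate, then incubated at 37 °C for 60 min. Activity is given as % of inhibitor-free control.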

calf pol α = target: T1, calf pol α (Bos taurus, UniProt A0AAA9TD94); test: Pol assay, calf pol α; format: biochemical; conditions: for Ki: pol α, Dixon plot
T1 sequence (A0AAA9TD94 1-1441): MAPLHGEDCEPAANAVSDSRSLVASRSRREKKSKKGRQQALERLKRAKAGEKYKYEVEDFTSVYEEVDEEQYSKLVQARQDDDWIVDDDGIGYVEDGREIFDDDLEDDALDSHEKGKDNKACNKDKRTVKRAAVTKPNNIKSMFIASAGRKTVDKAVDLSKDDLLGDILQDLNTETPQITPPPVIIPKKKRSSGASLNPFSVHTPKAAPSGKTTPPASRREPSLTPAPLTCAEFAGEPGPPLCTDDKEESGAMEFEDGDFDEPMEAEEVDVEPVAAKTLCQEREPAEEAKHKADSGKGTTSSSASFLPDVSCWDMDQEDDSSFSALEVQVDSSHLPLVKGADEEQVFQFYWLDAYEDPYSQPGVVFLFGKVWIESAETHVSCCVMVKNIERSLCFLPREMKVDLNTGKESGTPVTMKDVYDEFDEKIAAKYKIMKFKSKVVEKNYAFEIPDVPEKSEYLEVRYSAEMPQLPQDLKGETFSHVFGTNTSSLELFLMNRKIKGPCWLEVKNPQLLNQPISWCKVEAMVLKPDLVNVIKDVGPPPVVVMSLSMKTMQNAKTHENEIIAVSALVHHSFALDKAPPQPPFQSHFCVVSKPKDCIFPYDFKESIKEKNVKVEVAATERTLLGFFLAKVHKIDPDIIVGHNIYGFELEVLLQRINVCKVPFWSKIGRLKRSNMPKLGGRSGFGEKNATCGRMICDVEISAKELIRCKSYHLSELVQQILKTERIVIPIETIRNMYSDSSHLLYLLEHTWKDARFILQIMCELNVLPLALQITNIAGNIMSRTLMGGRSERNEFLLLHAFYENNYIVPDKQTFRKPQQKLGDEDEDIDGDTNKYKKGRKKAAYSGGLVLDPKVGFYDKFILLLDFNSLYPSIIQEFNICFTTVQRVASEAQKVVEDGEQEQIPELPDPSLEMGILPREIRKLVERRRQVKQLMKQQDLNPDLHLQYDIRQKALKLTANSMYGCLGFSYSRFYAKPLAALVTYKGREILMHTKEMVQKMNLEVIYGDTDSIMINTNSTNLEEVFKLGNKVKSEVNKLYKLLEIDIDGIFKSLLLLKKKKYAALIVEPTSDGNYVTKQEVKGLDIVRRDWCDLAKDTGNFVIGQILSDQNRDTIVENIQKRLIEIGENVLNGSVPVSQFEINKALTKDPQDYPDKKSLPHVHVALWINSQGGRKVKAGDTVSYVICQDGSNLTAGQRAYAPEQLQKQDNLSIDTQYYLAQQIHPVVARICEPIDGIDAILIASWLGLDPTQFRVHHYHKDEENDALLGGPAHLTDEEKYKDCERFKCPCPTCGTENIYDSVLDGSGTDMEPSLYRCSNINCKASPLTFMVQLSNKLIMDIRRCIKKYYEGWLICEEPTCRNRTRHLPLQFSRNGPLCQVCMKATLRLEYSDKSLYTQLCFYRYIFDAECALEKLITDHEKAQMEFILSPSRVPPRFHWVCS
How it was run: as §1

human pol κ = target: T2, human pol κ (Homo sapiens, UniProt Q9UBT6); test: Pol assay, pol κ; format: biochemical; conditions: for Ki: pol κ
T2 sequence (Q9UBT6 1-560 limits assumed): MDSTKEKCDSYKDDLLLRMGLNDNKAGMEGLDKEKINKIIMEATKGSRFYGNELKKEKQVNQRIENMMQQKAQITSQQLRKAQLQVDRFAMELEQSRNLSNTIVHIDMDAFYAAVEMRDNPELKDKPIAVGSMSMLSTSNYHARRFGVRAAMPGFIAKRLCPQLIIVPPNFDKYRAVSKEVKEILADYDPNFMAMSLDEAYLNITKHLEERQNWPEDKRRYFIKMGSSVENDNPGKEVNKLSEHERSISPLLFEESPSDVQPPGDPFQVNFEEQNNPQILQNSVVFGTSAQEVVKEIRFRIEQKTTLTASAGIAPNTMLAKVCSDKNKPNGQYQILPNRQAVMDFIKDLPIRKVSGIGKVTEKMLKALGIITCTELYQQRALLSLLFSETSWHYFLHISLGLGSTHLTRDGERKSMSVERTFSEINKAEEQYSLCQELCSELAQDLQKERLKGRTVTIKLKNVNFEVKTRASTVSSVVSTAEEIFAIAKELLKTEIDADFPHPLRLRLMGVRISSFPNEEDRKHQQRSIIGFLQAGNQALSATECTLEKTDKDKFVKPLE
How it was run: as §1

human pol ε = human pol ε (Homo sapiens, UniProt Q07864); test: Pol assay, human pol ε; format: biochemical
How it was run: as §1

[2] = PGG 10 and 100 nM, supplemental Table S1

human pol ε, sequence (Q07864 whole entry): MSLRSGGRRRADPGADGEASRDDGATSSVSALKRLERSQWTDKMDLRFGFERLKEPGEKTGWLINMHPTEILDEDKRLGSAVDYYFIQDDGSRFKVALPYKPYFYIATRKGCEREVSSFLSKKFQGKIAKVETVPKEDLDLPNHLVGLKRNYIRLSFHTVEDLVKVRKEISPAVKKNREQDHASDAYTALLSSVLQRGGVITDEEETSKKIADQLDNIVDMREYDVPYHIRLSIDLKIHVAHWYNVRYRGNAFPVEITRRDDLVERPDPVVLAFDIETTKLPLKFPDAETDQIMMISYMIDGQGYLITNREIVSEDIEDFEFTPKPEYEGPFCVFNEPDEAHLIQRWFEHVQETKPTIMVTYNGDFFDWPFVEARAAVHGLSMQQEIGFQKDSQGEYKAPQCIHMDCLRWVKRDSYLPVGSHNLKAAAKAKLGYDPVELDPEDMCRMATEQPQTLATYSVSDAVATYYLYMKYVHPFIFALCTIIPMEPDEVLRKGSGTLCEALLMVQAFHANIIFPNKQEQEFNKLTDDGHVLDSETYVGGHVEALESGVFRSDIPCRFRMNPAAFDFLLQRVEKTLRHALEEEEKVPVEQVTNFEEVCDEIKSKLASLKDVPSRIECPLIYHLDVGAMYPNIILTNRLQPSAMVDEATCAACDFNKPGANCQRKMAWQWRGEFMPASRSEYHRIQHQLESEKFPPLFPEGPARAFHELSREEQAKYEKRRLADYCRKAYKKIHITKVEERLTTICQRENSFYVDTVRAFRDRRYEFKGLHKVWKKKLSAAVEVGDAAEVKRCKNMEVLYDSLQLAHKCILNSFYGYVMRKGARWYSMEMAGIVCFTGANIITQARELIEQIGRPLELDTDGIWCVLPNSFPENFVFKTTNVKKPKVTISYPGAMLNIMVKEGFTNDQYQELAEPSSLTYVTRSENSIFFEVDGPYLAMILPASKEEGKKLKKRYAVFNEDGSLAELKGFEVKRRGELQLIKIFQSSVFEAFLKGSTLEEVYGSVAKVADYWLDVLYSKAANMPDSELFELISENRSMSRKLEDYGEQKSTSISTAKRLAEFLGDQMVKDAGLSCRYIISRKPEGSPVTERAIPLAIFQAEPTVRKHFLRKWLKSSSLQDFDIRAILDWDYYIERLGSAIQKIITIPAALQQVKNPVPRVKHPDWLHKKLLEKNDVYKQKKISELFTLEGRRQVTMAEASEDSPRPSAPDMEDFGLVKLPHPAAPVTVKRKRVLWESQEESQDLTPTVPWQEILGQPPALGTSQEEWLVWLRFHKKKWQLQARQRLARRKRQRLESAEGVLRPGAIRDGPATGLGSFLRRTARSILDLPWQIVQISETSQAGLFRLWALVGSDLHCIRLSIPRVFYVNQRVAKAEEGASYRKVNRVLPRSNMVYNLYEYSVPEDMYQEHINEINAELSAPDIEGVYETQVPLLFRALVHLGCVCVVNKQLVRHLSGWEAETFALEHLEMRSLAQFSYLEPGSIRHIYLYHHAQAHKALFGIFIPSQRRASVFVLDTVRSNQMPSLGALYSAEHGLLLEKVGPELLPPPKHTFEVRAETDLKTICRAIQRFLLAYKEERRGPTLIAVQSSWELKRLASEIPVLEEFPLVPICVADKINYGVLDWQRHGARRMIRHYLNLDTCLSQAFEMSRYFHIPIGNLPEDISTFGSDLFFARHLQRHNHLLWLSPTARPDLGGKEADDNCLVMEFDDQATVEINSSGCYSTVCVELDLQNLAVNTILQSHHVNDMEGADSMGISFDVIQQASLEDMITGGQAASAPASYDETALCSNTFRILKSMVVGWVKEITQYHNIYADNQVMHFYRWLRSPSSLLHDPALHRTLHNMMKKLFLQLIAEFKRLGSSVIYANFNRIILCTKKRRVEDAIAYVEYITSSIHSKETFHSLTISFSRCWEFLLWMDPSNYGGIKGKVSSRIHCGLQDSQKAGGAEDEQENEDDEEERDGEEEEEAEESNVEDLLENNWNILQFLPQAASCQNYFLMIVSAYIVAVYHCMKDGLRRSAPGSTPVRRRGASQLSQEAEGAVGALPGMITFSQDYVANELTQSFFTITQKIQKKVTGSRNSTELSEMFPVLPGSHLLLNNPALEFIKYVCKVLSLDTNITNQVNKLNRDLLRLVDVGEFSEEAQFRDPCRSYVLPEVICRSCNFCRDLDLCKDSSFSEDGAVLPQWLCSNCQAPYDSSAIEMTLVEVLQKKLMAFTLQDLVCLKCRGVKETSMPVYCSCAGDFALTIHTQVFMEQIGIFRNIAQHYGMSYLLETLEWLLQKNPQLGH
del-2 pol λ (245–575), sequence (Q9UGP5 245-575): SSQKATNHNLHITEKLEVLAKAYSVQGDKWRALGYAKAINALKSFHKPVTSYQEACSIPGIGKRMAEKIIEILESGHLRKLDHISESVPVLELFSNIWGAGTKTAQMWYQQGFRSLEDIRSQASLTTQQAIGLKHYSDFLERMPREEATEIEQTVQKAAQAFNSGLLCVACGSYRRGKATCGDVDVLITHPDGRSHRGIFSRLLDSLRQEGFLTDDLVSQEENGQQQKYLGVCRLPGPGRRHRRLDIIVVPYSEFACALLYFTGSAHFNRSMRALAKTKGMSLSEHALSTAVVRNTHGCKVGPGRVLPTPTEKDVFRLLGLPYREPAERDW

Q: How did the “effect on HIV-1 reverse transcriptase activity” value [1] turn out when `O=C(OC[C@H]1O[C@@H](OC(=O)c2cc(O)c(O)c(O)c2)[C@H](OC(=O)c2cc(O)c(O)c(O)c2)[C@@H](OC(=O)c2cc(O)c(O)c(O)c2)[C@@H]1OC(=O)c1cc(O)c(O)c(O)c1)c1cc(O)c(O)c(O)c1` [PGG, 1,2,3,4,6-penta-O-galloyl-β-D-glucose] was run?
A: did not suppress

Q: And the IC50 (del-2 pol λ (245–575))?
A: 0.117 µM

Q: What about the “apparent Vmax of pol α, DNA template-primer, decreased to” value (“apparent Vmax of pol α … decreased to” for short) (calf pol α; 5 nM PGG) of the same molecule?
A: 32.2%

Q: And the “apparent Vmax of pol α … decreased to” value (calf pol α; 10 nM PGG)?
A: 18.9%

Q: What about the “apparent Vmax of pol α … decreased to” value (calf pol α; 15 nM PGG) of the same molecule?
A: 13.6%

Q: And the “apparent Vmax of pol α for the dNTP substrate” value (calf pol α; 15 nM PGG (29.2 without PGG))?
A: 3.77 pmol/h

Q: What about the “effect on pol α activity” value (calf pol α; 100 and 1,000 nM PGG, Fig. 1C) of the same molecule?
A: significantly inhibit

Q: What about the IC50 (calf pol α; IC50, pol α, poly(dA)/oligo(dT)18 and dTTP, 0.05 unit enzyme) of the same molecule?
A: 0.013 µM

Q: What about the Ki (calf pol α; for the DNA template-primer) of the same molecule?
A: 0.0025 µM

Q: What about the Ki (calf pol α; for the dNTP substrate) of the same molecule?
A: 0.0022 µM

Q: What about the “Mode of Inhibition, pol α, DNA template-primer” value (calf pol α; Lineweaver-Burk plots) of the same molecule?
A: Non-competitive for DNA template-primer

Q: And the “Mode of Inhibition, pol α, dNTP” value (calf pol α; Lineweaver-Burk plots)?
A: Non-competitive for dNTP

Q: What about the “effect of 0.05% NP-40 on the inhibitory effect on pol α” value (calf pol α; [2]) of the same molecule?
A: not reversed

Q: And the “effect of poly(rC) or BSA on the inhibitory effect on pol α” value (calf pol α; poly(rC) 50 μM, BSA 200 μg/ml)?
A: neither poly(rC) nor BSA influenced

Q: What about the IC50 (human pol κ) of the same molecule?
A: 0.03 µM

Q: And the “Mode of Inhibition, pol κ, DNA template-primer” value (human pol κ)?
A: Non-competitive for DNA template-primer

Q: What about the “Mode of Inhibition, pol κ, dNTP” value (human pol κ) of the same molecule?
A: Non-competitive for dNTP

Q: What about the “effect on pol κ activity” value (human pol κ; 100 and 1,000 nM PGG, Fig. 1C) of the same molecule?
A: significantly inhibit

Q: What about the Ki (human pol κ; with respect to DNA template-primer) of the same molecule?
A: 0.0093 µM

Q: What about the Ki (human pol κ; with respect to dNTP) of the same molecule?
A: 0.0151 µM

Q: And the “effect of 0.05% NP-40 on the inhibitory effect on pol κ” value (human pol κ; [2])?
A: not reversed

Q: What about the “effect of poly(rC) or BSA on the inhibitory effect on pol κ” value (human pol κ; poly(rC) 50 μM, BSA 200 μg/ml) of the same molecule?
A: neither poly(rC) nor BSA influenced

Q: And the “effect on pol ε activity” value (human pol ε; 100 and 1,000 nM PGG, Fig. 1C)?
A: significantly inhibit

Q: What about the IC50 (human pol ε; IC50, pol ε, range stated for replicative pols (α, δ and ε) together) of the same molecule?
A: < 0.1 µM and 0.013 to 0.066 µM
